Assay outcomes: PubChem BioAssay, Broad Institute
Hits are enriched below; roughly 1.3% of the tested compounds scored in any of these assays.
PAX8 inh HTS: inhibitors of PAX8 transcriptional activity in RMG-I cells | AID 652154 | 360,000 tested, 1.2% active | RMG-I TPO-luciferase reporter, SteadyGlo, 24 h | inhibition, % at 12.6 µM;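 active = mean replicate inhibition at least 60% with every replicate also reaching 60%; inconclusive = only one of the two criteria is met; inactive = mean below 60% and not all replicates reaching 60%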;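 note: luciferase light reporting Pax8 driven TPO promoter activity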
FN deposition inh: fibronectin deposition inhibition | AID 743247 | inhibition, % at 12.6 µM | 350,000 tested, 0.086% active | AH1F fibroblasts, Alexa488-fibronectin deposition fluorescence, overnight;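 active = mean inhibition across replicates of 30% or more, regardless of how many single replicates reach that level; inconclusive = mean under 30% yet at least half of replicates reach 30%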
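Material – AH1F fibroblast monolayer, labelled fibronectin deposition · Reagent – labelled fibronectin 24 nM · Timing – 1 h adhesion, overnight exposure · Measured by – fluorescence at 485 nm excitation, 525 nm emission · Read-out – inhibition of fibronectin deposition signal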
RAD54 inh: inhibitors of human RAD54 branch migration | inhibition, % at 10.4 µM | 360,000 tested, 0.14% active | RAD54 Holliday junction branch migration, FAM/BHQ fluorescence;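 active = mean normalized replicate activity at least 40 and at least half of replicates scoring 40 or more; inconclusive = only one of the two criteria met; inactive = mean below 40 and under half of replicates reaching 40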;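 note: inhibitors cause a drop in the FAM fluorescence signal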
RAD52 anneal inh: RAD52 (human) annealing inhibition; recombinant RAD52 DNA annealing, FRET fluorescence; 360,000 tested, 0.46% active; inhibition, % at 18.7 µM; AID 651710;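 active = every replicate showing at least 50% inhibition; inconclusive = mean inhibition at least 50% but not in every replicate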
Target sequence (P43351 whole entry, looked up): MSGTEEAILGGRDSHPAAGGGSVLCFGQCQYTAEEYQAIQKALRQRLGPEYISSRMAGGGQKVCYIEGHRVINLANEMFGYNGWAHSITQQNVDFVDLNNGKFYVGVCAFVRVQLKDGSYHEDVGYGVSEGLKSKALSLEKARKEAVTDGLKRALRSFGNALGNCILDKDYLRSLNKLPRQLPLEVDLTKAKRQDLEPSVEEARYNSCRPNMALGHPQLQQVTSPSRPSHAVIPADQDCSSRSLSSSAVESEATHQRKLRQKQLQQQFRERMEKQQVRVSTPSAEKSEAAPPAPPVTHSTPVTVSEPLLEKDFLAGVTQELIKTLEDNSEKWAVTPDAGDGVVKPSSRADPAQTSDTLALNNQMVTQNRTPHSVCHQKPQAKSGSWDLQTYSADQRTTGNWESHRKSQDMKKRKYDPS
A number is an active result; ! = a repeat was not active.

`CCc1nnc(NC(=O)CSc2ncc(-c3ccccc3)n2CC)s1` gave PAX8 inh HTS inactive, FN deposition inh inactive and RAD54 inh inactive.
Screening COc1cccc(NC(=O)c2nn(C)c(C(=O)Nc3cccc(OC)c3)c2[N+](=O)[O-])c1 returned PAX8 inh HTS inactive, FN deposition inh inactive, RAD54 inh inactive and RAD52 anneal inh inactive.
Cc1ccnc(NC(=O)CCCNC(=O)c2ccc(Cl)cc2)c1 was read as PAX8 inh HTS inactive, FN deposition inh inactive and RAD52 anneal inh inactive.
Screening c1ccn(CCc2ccncc2)c1 returned PAX8 inh HTS inactive, FN deposition inh inactive, RAD54 inh inactive and RAD52 anneal inh inactive.
O=C(C[C@H]1CC[C@@H]2[C@H](COC[C@@H](O)CN2Cc2ccc(F)cc2)O1)NCc1ccccc1Cl was read as PAX8 inh HTS 92, FN deposition inh inactive, RAD54 inh inactive and RAD52 anneal inh inactive.
`O=C(C[C@H]1C[C@@H]2c3cc(NC(=O)Nc4ccccc4)ccc3O[C@@H]2[C@H](CO)O1)NC1CCCC1` gave PAX8 inh HTS inactive, FN deposition inh inactive, RAD54 inh inactive and RAD52 anneal inh inactive.
`C[C@@H]1CCCCO[C@@H](CN(C)Cc2ccc(C(=O)O)cc2)[C@H](C)CN([C@@H](C)CO)C(=O)c2cc(NC(=O)c3ccncc3)ccc2O1` gave PAX8 inh HTS inactive, RAD54 inh inactive and RAD52 anneal inh 104.
For CCOC(=O)C1=C(CC)Nc2ccccc2N=C1NC(=O)c1oc2ccccc2c1C the results were PAX8 inh HTS 64, FN deposition inh inactive and RAD52 anneal inh inactive.
Screening COc1ccccc1NS(=O)(=O)c1ccc(-c2cnc(C3CC3)o2)cc1 returned PAX8 inh HTS inactive, FN deposition inh inactive, RAD54 inh inactive and RAD52 anneal inh inactive.
C[C@@H]1CCCCO[C@@H](CN(C)C(=O)Nc2ccc(C(F)(F)F)cc2)[C@H](C)CN([C@H](C)CO)C(=O)c2cc(NS(=O)(=O)c3ccc(Cl)cc3)ccc2O1 was read as PAX8 inh HTS 88, RAD54 inh inactive and RAD52 anneal inh inactive.
For C[C@H](CO)N1C[C@H](C)[C@H](CN(C)S(=O)(=O)c2ccccc2)OCCCC[C@H](C)Oc2ccc(NS(=O)(=O)c3ccc(Cl)cc3)cc2C1=O the results were PAX8 inh HTS 83.5, FN deposition inh inactive, RAD54 inh inactive and RAD52 anneal inh inactive.
Screening Cc1cccc(CN2C(=O)/C(=C\c3ccc(C(=O)NCCCN4CCN(C)CC4)cc3)Oc3ccccc32)c1 returned PAX8 inh HTS inconclusive, FN deposition inh inactive, RAD54 inh inactive and RAD52 anneal inh inactive.
`C[C@@H]1CCCCO[C@@H](CN(C)Cc2ccc(C(F)(F)F)cc2)[C@@H](C)CN([C@@H](C)CO)C(=O)c2cc(NS(=O)(=O)c3ccc(Cl)cc3)ccc2O1` gave PAX8 inh HTS 91.3, FN deposition inh inactive, RAD54 inh inactive and RAD52 anneal inh inactive.
Screening COc1ccc(S(=O)(=O)Nc2ccc3c(c2)C(=O)N([C@H](C)CO)C[C@@H](C)[C@H](CN(C)Cc2ccc(Cl)c(Cl)c2)OCCCC[C@H](C)O3)cc1 returned PAX8 inh HTS 68 and RAD54 inh inactive.
Screening C[C@H](CO)N1C[C@H](C)[C@H](CN(C)C(=O)c2ccc(F)cc2)Oc2ncc(C#CCN(C)C)cc2C1=O returned RAD54 inh inactive and RAD52 anneal inh inactive.
For CCOCc1c(C(=O)NC2=Nc3ccccc3NC(CC)=C2C(=O)OCC)oc2ccccc12 the results were PAX8 inh HTS 80, FN deposition inh inactive and RAD52 anneal inh inactive.
Screening CO[C@H]1CN(C)C(=O)c2ccc(NC(=O)Nc3cccc(Cl)c3)cc2OC[C@@H](C)N(C(=O)Nc2c(C)noc2C)C[C@H]1C returned PAX8 inh HTS inactive, FN deposition inh inactive, RAD54 inh inactive and RAD52 anneal inh inactive.
`C[C@@H]1CN([C@H](C)CO)C(=O)c2cc(NC(=O)Nc3ccc(F)cc3)ccc2O[C@H]1CN(C)Cc1ccc(C(F)(F)F)cc1` gave PAX8 inh HTS 68.1, RAD54 inh inactive and RAD52 anneal inh inactive.
For Cc1ccc(N2CC(C(=O)Nc3nnc(SCC(=O)Nc4cc(C)on4)s3)CC2=O)cc1 (centres undefined) the results were PAX8 inh HTS inactive, FN deposition inh inactive, RAD54 inh inactive and RAD52 anneal inh inactive.
For COc1ccc(N(C(=O)CCl)C(C(=O)NCCc2ccccc2)c2cccs2)cc1 (centres undefined) the results were PAX8 inh HTS 113, FN deposition inh inactive, RAD54 inh inactive and RAD52 anneal inh inactive.
Screening CCCCn1cnc2c(c(-c3ccccc3)c(-c3ccccc3)n2Cc2ccco2)c1=N returned PAX8 inh HTS 100, FN deposition inh 39, RAD54 inh inactive and RAD52 anneal inh inactive.
Screening NC(=O)CC(NC(=O)c1ccccc1)c1ccc(NCc2ccccn2)c([N+](=O)[O-])c1 (centres undefined) returned PAX8 inh HTS inactive, FN deposition inh inactive, RAD54 inh inactive and RAD52 anneal inh inactive.
O=C(Nc1cc(Cl)ccc1-n1cncn1)c1ccc([N+](=O)[O-])o1 was read as PAX8 inh HTS 63.0, FN deposition inh inactive, RAD54 inh inactive and RAD52 anneal inh inactive.
Screening O=C(N/N=C/c1cccs1)c1n[nH]c2c1CCCC2 returned PAX8 inh HTS 65, FN deposition inh inactive, RAD54 inh inactive and RAD52 anneal inh inactive.
Screening O=C(C[C@@H]1CC[C@@H]2[C@H](COC[C@H](O)CN2Cc2ccc(Oc3ccccc3)cc2)O1)N1CCCCC1 returned PAX8 inh HTS inactive, FN deposition inh inactive, RAD54 inh inactive and RAD52 anneal inh inactive.
`Cc1ccc(C(O)(C(=O)NN(C(=O)c2ccccc2)c2ccccc2)c2ccc(C)cc2)cc1` gave PAX8 inh HTS inactive, FN deposition inh inactive and RAD52 anneal inh inactive.
OC[C@@H]1[C@H](c2ccc(C#Cc3cccnc3)cc2)[C@H]2CN(Cc3ccccc3F)CCCCN12 was read as PAX8 inh HTS inactive, RAD54 inh inactive and RAD52 anneal inh 53.9.
For Cc1ccc(NC(=O)C(C)OC(=O)CCNS(=O)(=O)c2ccc(C)cc2)cc1 (centres undefined) the results were PAX8 inh HTS 70, FN deposition inh inactive, RAD54 inh inactive and RAD52 anneal inh inactive.
For C[C@H]1CN([C@@H](C)CO)C(=O)c2c(c3ccccc3n2C)-c2ccccc2CO[C@H]1CN(C)S(=O)(=O)c1ccc([N+](=O)[O-])cc1 the results were PAX8 inh HTS 91, FN deposition inh inactive and RAD52 anneal inh inactive.
For Cc1ccccc1-c1ccccc1[C@@H]1[C@@H](C#N)N(C(=O)c2ccccc2)[C@H]1CO the results were FN deposition inh inactive and RAD52 anneal inh inactive.
`NC(N)=NC(N)=Nc1cccc2ccccc12` gave PAX8 inh HTS inactive, FN deposition inh inactive, RAD54 inh inactive and RAD52 anneal inh inactive.
For COCC(=O)Nc1ccc2c(c1)OC[C@H](C)N(C)C[C@H](C)[C@H](OC)CN(C)C2=O the results were FN deposition inh inactive, RAD54 inh inactive and RAD52 anneal inh inactive.
